Source: PubChem BioAssay
Shown are actives, neighbours in structure and some others; about 4.8% of the full set was active somewhere.
UCH37 DUB inh = human UCH37 deubiquitinating enzyme inhibition. 330,000 tested, 0.33% active. inhibition, % (concentration not given with the values). purified proteasome/UCH37, Ub-AMC cleavage fluorescence. Q9Y5K5;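 active = mean inhibition over replicate wells above about 20%, limit read from the data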;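 also: 0% = compound-free wells with enzyme and 100% = wells lacking proteasome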
Target sequence (Q9Y5K5 whole entry, looked up): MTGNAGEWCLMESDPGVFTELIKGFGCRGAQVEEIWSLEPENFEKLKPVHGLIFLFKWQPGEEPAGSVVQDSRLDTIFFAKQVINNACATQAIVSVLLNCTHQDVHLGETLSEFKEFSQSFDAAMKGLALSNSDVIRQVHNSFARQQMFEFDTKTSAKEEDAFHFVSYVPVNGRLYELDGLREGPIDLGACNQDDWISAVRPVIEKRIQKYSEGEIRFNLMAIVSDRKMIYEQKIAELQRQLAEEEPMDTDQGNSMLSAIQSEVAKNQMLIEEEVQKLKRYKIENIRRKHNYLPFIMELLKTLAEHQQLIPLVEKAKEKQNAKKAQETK
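Material: Human UCH37 enzyme supplied as purified proteasome complex | Schedule: 30 min compound-proteasome preincubation then 25 min substrate reaction, room temperature | Detection: AMC fluorescence from Ub-AMC cleavage, excitation 355 nm, emission 460 nm | Benchmarks: Wells without proteasome as full block, compound-free enzyme plus substrate as uninhibited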
GRIN3A LBD mod = NR3A (human) ligand-binding domain modulation; Tm shift relative to glycine control, % at 25 µM; 340,000 tested, 2.5% active; NR3A LBD differential scanning fluorimetry, Tm shift; 0% = protein alone, 100% = glycine-bound protein;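 active = melting temperature shift of at least 10% of the positive control shift, at one fixed dose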
pPAFAH FP inh = inhibitors of human plasma PAF acetylhydrolase (pPAFAH); 330,000 tested, 1.5% active; recombinant pPAFAH, FP-rhodamine probe fluorescence polarization; inhibition, % at 3.39 µM;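 active = inhibition above the mean inhibition across the screen plus 3 SD, cut at about 25% in these data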;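 also: inhibitors block binding of the rhodamine activity-based probe so polarization drops; 0% = enzyme with DMSO and 100% = wells lacking pPAFAH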
PAFAH2 FP inh = PAFAH2 (human) inhibition. Q99487. recombinant PAFAH2, FP-rhodamine activity probe, fluorescence polarization. inhibition, % at 3.39 µM. 340,000 tested, 0.99% active. AID 492956;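 active = inhibition above the mean over all tested compounds plus 3 SD, cut at about 30% in these data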;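 also: inhibitors block probe labeling of enzyme so polarization drops; 0% = enzyme with DMSO and 100% = wells lacking PAFAH2 protein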
PAFAH1B2 FP inh = inhibitors of human PAFAH1B2 | P68402 | recombinant PAFAH1B2, FP-rhodamine activity probe, fluorescence polarization | inhibition, % at 3.39 µM | 340,000 tested, 1.2% active | AID 492953;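 active = inhibition above the mean of all tested compounds plus 3 SD, cut at about 24% in these data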;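 also: 0% = enzyme with DMSO and 100% = wells lacking PAFAH1B2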
PAFAH1B3 inh = PAFAH1B3 (human) inhibition. Q15102. recombinant PAFAH1B3, FP-rhodamine probe, fluorescence polarization. inhibition, % at 3.39 µM. 340,000 tested, 0.28% active. AID 492972;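 active = inhibition above the screen-wide average of all tested compounds plus 3 SD, cut at about 25% in these data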;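 also: 0% = enzyme with DMSO only and 100% = wells lacking PAFAH1B3 protein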
Target sequence (Q15102 whole entry, looked up): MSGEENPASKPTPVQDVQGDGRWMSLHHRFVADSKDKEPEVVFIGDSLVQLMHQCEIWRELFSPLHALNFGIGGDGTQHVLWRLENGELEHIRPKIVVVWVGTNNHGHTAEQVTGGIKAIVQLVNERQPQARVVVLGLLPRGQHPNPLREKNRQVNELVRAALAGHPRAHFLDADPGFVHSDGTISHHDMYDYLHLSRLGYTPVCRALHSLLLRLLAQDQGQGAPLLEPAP
An asterisk follows results filed as active; x = no result given.

SMILES | UCH37 DUB inh | GRIN3A LBD mod | pPAFAH FP inh | PAFAH2 FP inh | PAFAH1B2 FP inh | PAFAH1B3 inh
C/C(=N\NC(=O)CNc1cccc(C)c1)c1ccc(Br)s1 | x | 11.5* | 12.9 | -3.5 | -2.1 | -2.5
Cc1ccc(C=Nn2c(COc3ccccc3)n[nH]c2=S)o1 | 3.1 | x | x | x | x | x
O=S(=O)(NCC(c1cccs1)N1CCc2ccccc2C1)c1ccccc1 (stereo not given) | 2.0 | 14.1* | 10.9 | 10.6 | -0.9 | 5.9
CN1CCN(S(=O)(=O)c2ccc(NC(=O)c3ccc(Br)o3)cc2)CC1 | 3.8 | -0.8 | 0.2 | 7.0 | 8.2 | 5.7
CCOc1ccc(CCN2C(=S)N([C@@H](Cc3ccc(O)cc3)CN3CCCC3CN3C(=S)NC[C@@H]3Cc3ccc(O)cc3)C[C@@H]2CC(C)C)cc1 (stereo not given in full) | x | 13.2* | x | -23.9 | 2.1 | -6.4
CCC(C)(C)C1CCc2c(sc(NC(=O)c3ccoc3C)c2C(N)=O)C1 (stereo not given) | -89.6 | 3.0 | 3.5 | 13.6 | 1.2 | 2.3
Cc1cc(C(=O)NN=Cc2cccnc2)cs1 | 2.7 | x | x | x | x | x
CC(NC(=O)Cn1ccsc1=N)C12CC3CC(CC(C3)C1)C2 (stereo not given) | 4.9 | -0.6 | -0.7 | 19.5 | 8.0 | -0.3
O=C1NCC(c2ccccc2)C1C(=O)NN=Cc1ccc(Cl)s1 (stereo not given) | 4.4 | x | x | x | x | x
CCOC(=O)c1ccc2nc(NC(=O)c3ccco3)sc2c1 | -2.5 | 15.9* | -1.5 | -4.2 | 1.7 | 6.0
Cn1c(=O)c2ncn(CC(=O)NN=C/C=C/c3ccccc3)c2n(C)c1=O | 8.3 | x | x | x | x | x
CN(C)CCC=C1c2ccccc2CCc2ccccc21 | 22.1* | 1.3 | -0.8 | 5.8 | 1.5 | -0.2
CCN(CC)S(=O)(=O)c1ccc(O)c(NC(=O)COc2ccc(S(=O)(=O)N3CCOCC3)cc2)c1 | 0.7 | -2.2 | x | 12.6 | 0.6 | 11.8
O=C(NN=CC1CC=CCC1)c1ccc(Br)o1 (stereo not given) | 2.2 | x | x | x | x | x
Oc1ccc(Br)cc1/C=N/n1c(COc2ccccc2)n[nH]c1=S | x | 10.3* | x | 9.9 | 27.6* | -0.4
Cc1ccc(Cn2cc(C=NNc3ccc([N+](=O)[O-])cn3)c3ccccc32)cc1 | 9.8 | x | x | x | x | x
Cc1ccc(-c2ccc(C=Nn3cnnc3)o2)cc1 | -32.5 | x | x | x | x | x
COc1ccc(C=NN2CCOCC2)cc1COc1ccc(F)cc1 | 4.1 | x | x | x | x | x
O=C(CCC(=O)c1ccc(Oc2ccccc2)cc1)Nc1cccc(Cl)c1 | -6.5 | 1.9 | -7.7 | 0.9 | -2.8 | 8.7
COc1cccc(S(=O)(=O)NCc2ccc(C(=O)Nc3ccc(C)cc3)cc2)c1 | 1.9 | 16.8* | -0.1 | 5.4 | 4.7 | 0.1
C(=NNC1=NCCN1)c1ccncc1 | 2.9 | x | x | x | x | x
O=C(CCc1ccccc1)NN=Cc1cc(Br)ccc1O | 0.6 | x | x | x | x | x
COc1cccc2sc(Nc3nc4ccc(NC(C)=O)cc4s3)nc12 | -217.3 | 30.6* | 17.0 | -1.4 | 7.7 | 10.3
O=C(Cc1ccc(F)cc1)NN=Cc1ccc2c(c1)OCO2 | 1.7 | x | x | x | x | x
COc1cc(C=NNC(=O)c2ccc(Cn3nc([N+](=O)[O-])c(Cl)c3C)o2)ccc1O | 8.1 | x | x | x | x | x
SMILES | UCH37 DUB inh | GRIN3A LBD mod | pPAFAH FP inh | PAFAH2 FP inh | PAFAH1B2 FP inh | PAFAH1B3 inh
CN(CC(=O)NCC(=O)Nc1ccc(F)cc1)CC(=O)Nc1ccc(Cl)c(C(F)(F)F)c1 | 1.9 | -6.2 | x | 0.4 | 27.8* | 0.2
CC(=NNC(=O)c1ccc2c(c1)OCO2)c1ccc(NC(=O)c2ccc(F)cc2)cc1 | -6.1 | x | x | x | x | x
COc1cc2c(cc1NC(=O)C(C)Sc1ccc(NC(C)=O)cc1)oc1ccccc12 (stereo not given) | 7.5 | 15.5* | -16.4 | -36.7 | -2.0 | 0.8
Cc1ccc(NS(=O)(=O)c2ccc(NC(=O)c3ccc(Br)o3)cc2)c(C)c1 | 1.7 | 10.7* | 14.8 | -38.3 | -16.8 | -19.3
N#Cc1cccc(NC(=O)CSc2nnc(-c3n[nH]c4ccccc34)o2)c1 | x | 70.8* | 7.4 | -3.2 | 4.5 | 3.9
CNC(=O)C(=O)NCC1OCCN1S(=O)(=O)c1ccc(C)cc1 (stereo not given) | 4.1 | 11.1* | 1.8 | 6.9 | 5.4 | 7.3
O=C1OC2(CCCCC2)OC(=O)C1=CNc1nccs1 | 2.3 | 3.6 | -1.3 | 18.4 | 2.3 | 2.3
CCOC(=O)c1c2c3c(cccc3n(C)c1=O)C(=O)c1ccccc1-2 | x | 0.8 | 31.0* | 27.3 | 19.5 | 26.1*
COc1ccccc1NS(=O)(=O)c1cccc(-n2c(O)c(C=Nc3ccccc3C(=O)O)c3ccccc3c2=O)c1 | 13.5 | 1.6 | 30.2* | 83.0* | 7.2 | 6.4
Cc1cccc(NC(=O)c2ccc3c(c2)OCCO3)c1C | 0.3 | -0.4 | 12.5 | 2.9 | 0.5 | 9.2
Cc1ccc(C=NNC(=O)c2nnn(-c3nonc3N)c2CSc2ccccc2)s1 | -55.2 | x | x | x | x | x
COc1cc(OC)nc(NN=C(c2ccccc2)c2ccncc2)n1 | 3.4 | x | x | x | x | x
COc1ccc(C(=O)NC(=S)Nc2ccccc2[N+](=O)[O-])cc1OC | 5.5 | 8.7 | -5.6 | -0.1 | 1.1 | 2.4
COc1ccccc1NC(=O)c1ccc2[nH]c(C)c(C)c2c1 | 0.3 | 19.6* | 6.8 | -4.0 | 1.3 | 14.9
O=C(CCc1n[nH]c(=O)[nH]c1=O)NN=Cc1ccc(Br)o1 | 2.9 | x | x | x | x | x
Cc1ccc(CCNC(=O)C2CC(c3cccc(F)c3)=NO2)cc1 (stereo not given) | 1.2 | 0.0 | -0.9 | 3.1 | 27.7* | 7.0
COc1ccc2[nH]cc(CCn3ccc(O)c(C/C=C/c4ccccc4)c3=O)c2c1 | 4.7 | 13.1* | 8.7 | 13.9 | -0.4 | 8.1
O=C(Nc1ccc(NC(=O)c2cccs2)cc1)c1cccs1 | -22.0 | 22.3* | 2.0 | -7.0 | 1.6 | 3.9
Cc1ccc(-c2cn3cccc(C)c3n2)cc1 | -10.4 | 23.4* | x | 2.1 | -0.4 | 5.7
COc1cc(C=NNC(=O)/C(=C/c2ccccc2)CCO)ccc1O | 4.0 | x | x | x | x | x
CCN(CC)S(=O)(=O)c1ccc(C(=O)OCC(=O)NCc2ccco2)cc1 | -0.4 | 0.1 | 17.4 | -1.1 | -2.4 | 11.1
NC(=NOC(=O)c1ccc([N+](=O)[O-])cc1Cl)c1ccccn1 | 0.5 | x | x | x | x | x
Cc1[nH]nc(-c2ccc(O)cc2O)c1-c1ccc(Cl)cc1 | 3.6 | 22.7* | 9.6 | -4.0 | 16.4 | -4.6
CC(=O)Nc1ccc2nc(NC(=O)C(Cl)(Cl)Cl)sc2c1 | 5.0 | -8.7 | 2.6 | 0.5 | 6.0 | 5.8
Cc1ccccc1NC1=C/C(=N\S(=O)(=O)c2ccc(C(=O)O)cc2)c2ccccc2C1=O | 94.4* | -3.8 | 22.0 | 67.1* | 34.4* | 65.0*
Cc1nc(NC(=O)Nc2ccc(Cl)cc2)sc1C | -0.3 | 12.1* | 1.4 | -4.6 | 0.6 | 12.9
Nc1c(C(=O)NC2CCCC2)c2nc3ccccc3nc2n1/N=C/c1ccco1 | x | -7.0 | 6.0 | 0.6 | 0.1 | 9.6
N#C/C(=N\O)c1nc2ccccc2[nH]1 | x | 22.3* | -3.9 | 0.6 | -1.1 | -8.7
